Screens deposited in PubChem BioAssay by several laboratories.
Hep lipid drop: modulators of hepatic lipid droplet formation. AID 1656. AML12 mouse hepatocytes, oleate lipid droplets, BODIPY imaging. hit rate 0.4% among 240,000. inhibition, % at 6.5 µM;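 active means lipid droplet intensity inhibited by at least 50%, with more than 500 cells counted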
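Test system: AML12 hepatocytes (mouse); reagent: oleate loading, 100 µM; dosing: one dose, 6.5 µM compound; incubation: overnight exposure; signal: fluorescence imaging, 20x objective, two fields per well; read-out basis: % inhibition of corrected integrated BODIPY droplet signal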
TAG inh: triacylglycerol accumulation inhibition. H9c2 cells, Nile Red lipid (TAG) fluorescence; cells loaded with 200 µM oleic acid. inhibition, % at 12.5 µM. hit rate 0.66% among 230,000. AID 651582;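 active means pattern-corrected inhibition of lipid staining of at least 50% with the nuclear-stain viability signal not falling by more than 50%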;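 further: 0% = DMSO wells and 100% = triacsin C control wells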
Platelet DG rel: modulates dense granule release in human platelets | human platelet-rich plasma, SFLLRN dense granule ATP release, luminescence | inhibition, %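 (compounds screened at 7.5 µM in platelet-rich plasma)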 | hit rate 0.22% among 300,000 | AID 1663;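 active means mean replicate score, as percent of positive control, at or above 50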
STAT3 inh: STAT3 signaling inhibition; U3A cells, IL-6 STAT3-luciferase reporter, luminescence; host cell line lacks STAT1; inhibition, % at 5.5 µM; hit rate 0.89% among 190,000;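 active means inhibition above the mean inhibition across all screened compounds plus 3 SD, cut at about 44% in these data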;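 further: 0% = DMSO only wells and 100% = 100 µM nifuroxazide control wells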
PPC-1+TRAIL kill: compounds killing PPC-1 cancer cells with TRAIL present (potentiator screen, no TRAIL-free arm). PPC-1 cells + TRAIL, ATPLite viability luminescence. hit rate 0.41% among 220,000. cell killing (% activity), % at 4 µM or 5 µM;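 active means cell killing above 50% in the first pass at 4 µM, then a duplicate retest at 5 µM averaging 50% or more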;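 further: plate controls were cells with TRAIL plus DMSO for no effect and medium-only wells lacking cells for full effect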
STAT1 inh: reduces IFN-gamma driven STAT1 reporter signal; NIH 3T3 STAT1-luciferase reporter, luminescence; inhibition, % at 5.5 µM; hit rate 0.35% among 200,000; AID 920;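 active means inhibition above a set limit, the mean inhibition across all tested compounds plus 3 SD, cut at about 34% in these data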;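 further: 0% = IFN-gamma with DMSO and 100% = IFN-gamma with 300 µM nifuroxazide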
PPC1 cytotox: PPC-1 cell cytotoxicity; shares compounds with PPC-1+TRAIL kill; PPC-1 viability, ATPlite luminescence, overnight; cytotoxicity, % at 5 µM; hit rate 50% among 1,200; AID 1447;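 active means reconfirmed compounds whose average cytotoxicity reaches 50% or more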;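 further: 0% = DMSO-treated cells and 100% = wells holding medium but no cells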
Active calls of the source: *; nt = not tested or not shown. Sampled rows, rich in hits. Any-hit rate of the full collection: about 1.5%.

SMILES	Hep lipid drop	TAG inh	Platelet DG rel	STAT3 inh	PPC-1+TRAIL kill	STAT1 inh	PPC1 cytotox
COc1ccc(-c2oc3ccc(N4CCOCC4)cc3c2C#CCO)cc1	nt	22	0	nt	nt	nt	nt
COC(=O)[C@]1(C)N[C@H](CN(C)C(=O)NC(C)C)[C@@H]2C(=O)N(C)C(=O)[C@@H]21	nt	-4	nt	nt	nt	nt	nt
CC1(C(=O)NS(=O)(=O)C2CC2)CCCN(C(=O)COCc2ccccc2)C1 (stereo unspecified)	nt	-10	nt	nt	nt	nt	nt
CCc1nnc(NC(=O)CSc2nc(C)cc(C)c2C#N)s1	3	-10	-3	34	74*	-22	74*
CCN(CC(=O)NCc1ccc(F)cc1)C(=O)C1CCN(C(=O)Nc2ccccc2)CC1	37	nt	3	-2	7	-3	7
Cc1cccc2c(C(=O)O)cc(-c3cccnc3)nc12	3	-17	1	-1	-14	-5	-3
CSCCC(NC(=O)COc1ccccc1)C(=O)NCC(C)(C)N1CCOCC1 (stereo unspecified)	nt	2	nt	nt	nt	nt	nt
O=C(N/N=C/c1ccc2c(c1)OCO2)c1ccc2c(c1)OCCO2	21	nt	9	-13	26	-17	nt
Cc1nc(-c2coc3cc(OCC(=O)O)ccc3c2=O)cs1	nt	nt	15	38	45	23	46
CCOC(=O)c1ccc(Nc2cc(C)nc(C)c2C(=O)OCC)cc1	8	-6	14	16	4	-2	-2
O=C(NC1c2ccccc2Oc2ccccc21)c1ccc([N+](=O)[O-])cc1	nt	6	nt	nt	nt	nt	nt
O=C(Nc1nccs1)c1cnccn1	-7	nt	15	8	8	4	8
COc1ccc(C(=O)Nc2ccccc2C(=O)N/N=C/c2ccccn2)cc1OC	0	41	56*	nt	75*	nt	75*
COc1cc(NC(=O)Nc2nnc([C@H]3C[C@H](O)[C@@H](CO)O3)s2)cc(OC)c1	nt	8	nt	nt	nt	nt	nt
COc1ccc(O)c(C(=O)CC(=O)c2ccncc2)c1	nt	-4	nt	nt	nt	nt	nt
Cc1cc(C)cc(NC(=S)Nc2cccc3cnccc23)c1	-4	13	nt	11	47	2	nt
CC(=O)Nc1cccc(OCC(=O)Nc2ccccc2)c1	2	-7	1	0	34	-21	nt
Cc1ccc(C(=O)CC2(O)C(=O)N(Cc3ccccc3)c3ccccc32)o1 (stereo unspecified)	-10	5	1	4	15	3	nt
CCOc1ccccc1-c1ccc2nccn2c1	nt	-7	nt	nt	nt	nt	nt
CCOC(=O)C1=C(C)N(CCCC(=O)O)C(=O)NC1c1ccc([N+](=O)[O-])cc1 (stereo unspecified)	17	-10	0	-6	10	7	6
c1ccc(-n2ncc3c(N4CCCCC4)ncnc32)cc1	nt	8	-14	96*	80*	66*	79*
O=C(CCCc1ccccc1)c1ccc2c(c1)OCCO2	-4	nt	6	108*	80*	92*	84*
Cc1nc2cc(NC(=O)Nc3cccc4ccccc34)ccc2n1C	35	-1	-1	20	34	-51	35
O=C(Nc1ccccn1)c1sc2cccc(F)c2c1Cl	-13	-7	nt	35	81*	15	83*
CC(C)c1ccc(NC(=O)CN(C)C2=NS(=O)(=O)c3ccccc32)cc1	nt	16	nt	nt	nt	nt	nt
SMILES	Hep lipid drop	TAG inh	Platelet DG rel	STAT3 inh	PPC-1+TRAIL kill	STAT1 inh	PPC1 cytotox
CSc1ccc(Cl)c(C(=O)Nc2ccc(Cl)cn2)c1	-4	-9	-4	24	14	6	nt
CC1(C(=O)NCC2CC2)CCN1C(=O)C1(c2ccccc2)CC1 (stereo unspecified)	nt	-18	nt	nt	nt	nt	nt
COc1cc(SC)ccc1C(=O)Nc1ccc(Cl)cn1	12	-11	6	100*	87*	80*	87*
CCOc1ccc(Nc2nc(N)nc(CCl)n2)cc1	2	72*	22	nt	95*	nt	93*
O=C(Nc1nonc1NC(=O)C1CCCCC1)C1CCCCC1	16	-12	0	-5	1	3	3
CCN(CC)S(=O)(=O)c1ccc(C(=O)Nc2cc(C)cc(C)c2)cc1	nt	27	-4	24	12	5	nt
COc1ccccc1S(=O)(=O)N(C)C[C@H]1Oc2ncc(Br)cc2C(=O)N([C@H](C)CO)C[C@H]1C	nt	-16	nt	nt	nt	nt	nt
CC(c1ccon1)N(C)C(=O)c1cccc(OC2CCN(S(C)(=O)=O)CC2)c1 (stereo unspecified)	nt	1	nt	nt	nt	nt	nt
